Assay results published in ChEMBL document CHEMBL1146182, “Synthesis and cytotoxic evaluation of combretafurans, potential scaffolds for dual-action antitumoral agents” (J Med Chem, 2006).
Active and inactive are the calls of the source. No cut-off for these calls is given here.

Columns and labels:
[1] = tested on: SH-SY5Y; experiment: Cell cycle arrest in SHSY5Y cells by accumulation at S phase after 4 hrs; assay type: functional, Homo sapiens
[2] = tested on: SH-SY5Y; experiment: Cell cycle arrest in SHSY5Y cells by accumulation at G1 phase after 12 hrs; assay type: functional, Homo sapiens
[3] = tested on: SH-SY5Y; experiment: Cell cycle arrest in SHSY5Y cells by accumulation at S phase after 24 hrs; assay type: functional, Homo sapiens
[4] = tested on: SH-SY5Y; experiment: Cell cycle arrest in SHSY5Y cells by accumulation at G1 phase after 8 hrs; assay type: functional, Homo sapiens
[5] = tested on: SH-SY5Y; experiment: Cell cycle arrest in SHSY5Y cells by accumulation at S phase after 8 hrs; assay type: functional, Homo sapiens
[6] = tested on: SH-SY5Y; experiment: Cell cycle arrest in SHSY5Y cells by accumulation at G2 phase after 4 hrs; assay type: functional, Homo sapiens
[7] = tested on: SH-SY5Y; experiment: Cell cycle arrest in SHSY5Y cells by accumulation at S phase after 12 hrs; assay type: functional, Homo sapiens
[8] = target: T1, Tubulin (Homo sapiens) (UniProt P68371+Q9H4B7+P0DPH7+P68366+Q13509+Q71U36+P04350+Q3ZCM7+P07437+P68363+Q9BQE3+Q6PEY2+Q13885+Q9BVA1+Q9BUF5); experiment: Inhibition of tubulin polymerization; assay type: protein-complex assay
Outline: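 Whole-cell (in vivo) tubulin polymerization assay in neuroblastoma cells. Cells are incubated overnight with a high inhibitor concentration. Proteins are then extracted in the presence of paclitaxel so that the tubulin polymerization state is frozen at extraction.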

[9] = tested on: SH-SY5Y; experiment: Cell cycle arrest in SHSY5Y cells by accumulation at G2 phase after 24 hrs; assay type: functional, Homo sapiens
[10] = tested on: SH-SY5Y; experiment: Cytotoxicity against SHSY5Y cell line by MTT assay; assay type: functional, cell-based; settings: Homo sapiens
[11] = tested on: SH-SY5Y; experiment: Cell cycle arrest in SHSY5Y cells by accumulation at G1 phase after 24 hrs; assay type: functional, Homo sapiens
[12] = tested on: SH-SY5Y; experiment: Cell cycle arrest in SHSY5Y cells by accumulation at G2 phase after 12 hrs; assay type: functional, Homo sapiens
[13] = target: T1, Tubulin (Homo sapiens); experiment: Induction of tubulin depolymerization at 231 nM after 24 hrs; assay type: protein-complex assay
[14] = tested on: SH-SY5Y; experiment: Cell cycle arrest in SHSY5Y cells by accumulation at G2 phase after 8 hrs; assay type: functional, Homo sapiens
[15] = tested on: SH-SY5Y; experiment: Cell cycle arrest in SHSY5Y cells by accumulation at G1 phase after 4 hrs; assay type: functional, Homo sapiens
[16] = target: T1, Tubulin (Homo sapiens); experiment: Induction of tubulin depolymerization at 35.8 nM after 24 hrs; assay type: protein-complex assay
[17] = target: T1, Tubulin (Homo sapiens); experiment: Induction of tubulin depolymerization at 2.9 nM after 24 hrs; assay type: protein-complex assay
[18] = tested on: SH-SY5Y; experiment: Cytotoxicity against SHSY5Y cell line upto 1 uM by MTT assay; assay type: functional, cell-based; settings: Homo sapiens

| Structure (SMILES) | Activity [8] | Activity [13] | Activity [16] | Activity [17] | Activity [1] [%] | Activity [2] [%] | Activity [3] [%] | Activity [4] [%] | Activity [5] [%] | Activity [6] [%] | Activity [7] [%] | Activity [9] [%] | IC50 [10] [nM] | Activity [11] [%] | Activity [12] [%] | Activity [14] [%] | Activity [15] [%] | Activity [18] |
| --- | --- | --- | --- | --- | --- | --- | --- | --- | --- | --- | --- | --- | --- | --- | --- | --- | --- | --- |
| COc1ccc(-c2cocc2-c2cc(OC)c(OC)c(OC)c2)cc1 | – | – | – | – | – | – | – | – | – | – | – | – | 39 | – | – | – | – | – |
| COc1ccc(-c2cocc2-c2cc(OC)c(OC)c(OC)c2)cc1[N+](=O)[O-] | Active | – | – | – | – | – | – | – | – | – | – | – | 245 | – | – | – | – | – |
| COc1ccc(/C=C\c2cc(OC)c(OC)c(OC)c2)cc1O [COMBRETASTATIN A4] | Active | – | – | – | 49 | 64 | 83 | 66 | 79 | 82 | 83 | 92 | 1.6 | 25 | 52 | 55 | 69 | – |
| COc1cc(-c2cocc2-c2ccc3c(c2)OCO3)cc(OC)c1OC | Active | – | – | – | – | – | – | – | – | – | – | – | – | – | – | – | – | inactive |

The next lines start with results.

| Activity [8] | Activity [13] | Activity [16] | Activity [17] | Structure (SMILES) | Activity [1] [%] | Activity [2] [%] | Activity [3] [%] | Activity [4] [%] | Activity [5] [%] | Activity [6] [%] | Activity [7] [%] | Activity [9] [%] | IC50 [10] [nM] | Activity [11] [%] | Activity [12] [%] | Activity [14] [%] | Activity [15] [%] | Activity [18] |
| --- | --- | --- | --- | --- | --- | --- | --- | --- | --- | --- | --- | --- | --- | --- | --- | --- | --- | --- |
| Active | Active | – | – | COc1ccc(-c2c(-c3cc(OC)c(OC)c(OC)c3)coc2C=O)cc1 | 54 | 42 | 29 | 93 | 84 | 62 | 79 | 25 | 231 | 77 | 82 | 23 | 32 | – |
| Active | – | – | – | COc1ccc(-c2c(-c3cc(OC)c(OC)c(OC)c3)coc2/C=N/NC(=O)CCCC(=O)O)cc1 | – | – | – | – | – | – | – | – | 1670 | – | – | – | – | – |
| Active | – | inactive | – | COc1ccc(-c2coc(C=O)c2-c2cc(OC)c(OC)c(OC)c2)cc1 | 54 | 50 | 78 | 74 | 46 | 41 | 39 | 81 | 35.8 | 58 | 55 | 25 | 53 | – |
| Active | – | – | Active | COc1ccc(-c2cocc2-c2cc(OC)c(OC)c(OC)c2)cc1O | 53 | 47 | 85 | 87 | 58 | 33 | 43 | 45 | 2.9 | 70 | 38 | 55 | 33 | – |
| Active | – | – | – | COc1ccc(-c2cocc2-c2cc(OC)c(OC)c(OC)c2)cc1N | – | – | – | – | – | – | – | – | 5.1 | – | – | – | – | – |
